Source: ChEMBL document CHEMBL1138559, “Synthesis and in vitro anti-HIV evaluation of a new series of 6-arylmethyl-substituted S-DABOs as potential non-nucleoside HIV-1 reverse transcriptase inhibitors” (Eur J Med Chem, 2009)

Key:
[1] = Selectivity index, ratio of CC50 for human MT4 cells to IC50 for HIV1 3B; type: functional
Outline: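 Ratio CC50/IC50. CC50 comes from MTT viability of uninfected MT-4 cells, and IC50 from MTT protection of HIV-1-infected MT-4 cells (MOI 0.02). Both were read after 4 days at 37 °C in parallel assays.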

[2] = Cytotoxicity against human MT4 cells by MTT assay; type: cell-based
Outline: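 Uninfected MT-4 cells run in parallel with the antiviral plates, with serial compound dilutions from DMSO stocks (50 mM or higher), for 4 days at 37 °C. Viability read by MTT. CC50 is the concentration that lowers viability of uninfected cells by 50%.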

[3] = test system: Human immunodeficiency virus 1; test: Antiviral activity against HIV1 3B infected in human MT4 cells assessed as inhibition of virus-induced cytopathic effect after 4 days by MTT assay; type: functional, organism-based; settings: Human immunodeficiency virus 1, 3B, MT4, 96 h
Outline: (§1)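 MT-4 cells at 1 × 10^5 cells/mL infected at MOI 0.02 (virus stocks titrated in MT-4, as CCID50), then put at once into wells with serial compound dilutions (DMSO stocks, 50 mM or higher). Incubation 4 days, 37 °C. Viable cells counted by MTT. IC50 taken as concentration protecting 50% of infected cells.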

[4] = test system: Human immunodeficiency virus 2; test: Antiviral activity against HIV2 ROD infected in human MT4 cells assessed as inhibition of virus-induced cytopathic effect after 4 days by MTT assay; type: functional, organism-based; settings: Human immunodeficiency virus 2, ROD, MT4, 96 h; outline: as §1

Row | Compound | Ratio CC50/IC50 [1] | CC50 [2] | IC50 [3] | IC50 [4]
1 | CCc1c(Cc2cccc(Br)c2)nc(SCc2ccc(OC)cc2)[nH]c1=O | 718 | 201 µM | 0.28 µM | > 201 µM
2 | CCc1c(Cc2ccc(-c3ccccc3)cc2)nc(SCc2ccc(OC)cc2)[nH]c1=O | <1 | 194 µM | > 194 µM | > 194 µM
3 | CCc1c(Cc2cc(C)cc(C)c2)nc(SCc2ccc(OC)cc2)[nH]c1=O | >2642 | > 317 µM | 0.12 µM | > 317 µM
4 | CCc1c(Cc2cc(C(F)(F)F)cc(C(F)(F)F)c2)nc(SCc2ccc([N+](=O)[O-])cc2)[nH]c1=O | – | > 242 µM | > 242 µM | > 242 µM
5 | CCc1c(Cc2cc(C(F)(F)F)cc(C(F)(F)F)c2)nc(SCc2ccc(OC)cc2)[nH]c1=O | <=26 | > 249 µM | ≥ 9.47 µM | > 249 µM
6 | CCc1c(Cc2cccc(Br)c2)nc(SCc2ccc([N+](=O)[O-])cc2)[nH]c1=O | 139.6 | 187 µM | 1.34 µM | > 187 µM
7 | CCc1c(Cc2ccccc2Br)nc(SCc2ccc(OC)cc2)[nH]c1=O | 717 | 165 µM | 0.23 µM | > 165 µM
8 | Cc1c(Sc2ccccc2)n(COCCO)c(=O)[nH]c1=O [HEPT] | 79 | ≤ 399 µM | 5.06 µM | > 405 µM
9 | CCc1c(Cc2c(Cl)cccc2Cl)nc(SCc2ccc([N+](=O)[O-])cc2)[nH]c1=O | >772 | > 278 µM | 0.36 µM | > 278 µM
10 | CCc1c(Cc2cc(C)cc(C)c2)nc(SCc2ccc([N+](=O)[O-])cc2)[nH]c1=O | >1906 | > 305 µM | 0.16 µM | > 305 µM
11 | COc1ccc(CSc2nc(Cc3ccccc3Br)c(C)c(=O)[nH]2)cc1 | 172 | 179 µM | 1.04 µM | > 179 µM
12 | COc1ccc(CSc2nc(Cc3cc(C(F)(F)F)cc(C(F)(F)F)c3)c(C)c(=O)[nH]2)cc1 | – | > 256 µM | > 256 µM | > 256 µM
13 | COc1ccc(CSc2nc(Cc3cccc(Br)c3)c(C)c(=O)[nH]2)cc1 | >45 | > 290 µM | 6.42 µM | > 290 µM
14 | COc1ccc(CSc2nc(Cc3ccc(Br)cc3)c(C)c(=O)[nH]2)cc1 | – | > 290 µM | > 290 µM | > 290 µM
15 | COc1ccc(CSc2nc(Cc3cccc4ccccc34)c(C(C)C)c(=O)[nH]2)cc1 | 178 | 37.4 µM | 0.21 µM | > 37.4 µM
16 | CCc1c(Cc2c(Cl)cccc2Cl)nc(SCc2ccc(OC)cc2)[nH]c1=O | >1793 | > 287 µM | 0.16 µM | > 287 µM
17 | Cc1c(Cc2cc(C(F)(F)F)cc(C(F)(F)F)c2)nc(SCc2ccc([N+](=O)[O-])cc2)[nH]c1=O | – | > 248 µM | > 248 µM | > 248 µM
18 | O=c1[nH]cnc2c1ncn2[C@H]1CC[C@@H](CO)O1 [DIDANOSINE] | >=98 | ≥ 529 µM | 5.37 µM | 2.71 µM
19 | CCc1c(Cc2ccc(Br)cc2)nc(SCc2ccc(OC)cc2)[nH]c1=O | – | > 281 µM | > 281 µM | > 281 µM
20 | COc1ccc(CSc2nc(Cc3ccc(-c4ccccc4)cc3)c(C)c(=O)[nH]2)cc1 | <1 | 100 µM | > 100 µM | > 100 µM
21 | CCc1c(Cc2ccccc2Br)nc(SCc2ccc([N+](=O)[O-])cc2)[nH]c1=O | >368 | > 272 µM | 0.74 µM | > 272 µM
22 | CCc1c(Cc2cccc3ccccc23)nc(SCc2ccc(OC)cc2)[nH]c1=O | 198 | 261 µM | 1.32 µM | > 227 µM
23 | COc1ccc(CSc2nc(Cc3cc(C)cc(C)c3)c(C)c(=O)[nH]2)cc1 | >299 | > 329 µM | 1.1 µM | > 329 µM
24 | CCc1c(Cc2cc(C)cc(C)c2)nc(SCc2ccccc2)[nH]c1=O | >361 | > 343 µM | 0.95 µM | > 343 µM
25 | Cc1c(Cc2cccc(Br)c2)nc(SCc2ccc([N+](=O)[O-])cc2)[nH]c1=O | >20 | > 280 µM | 14.2 µM | > 280 µM
26 | Cc1cc(C)cc(Cc2nc(SCc3ccc([N+](=O)[O-])cc3)[nH]c(=O)c2C)c1 | >58 | > 316 µM | 5.46 µM | > 316 µM
27 | Cc1c(Cc2ccccc2Br)nc(SCc2ccc([N+](=O)[O-])cc2)[nH]c1=O | >=168 | ≥ 246 µM | 1.46 µM | > 246 µM
